In experiment [1] the test system is A549. Nature of the experiment: Growth inhibition of human A549 cells by SRB assay. It counts as functional. The essentials: (§1)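 Sulforhodamine B staining of human tumor cell lines: A-549 lung carcinoma, KB nasopharyngeal epidermoid carcinoma, P-gp-expressing vincristine-resistant KB (KBVIN) and DU145 prostate cancer. GI50 is the molar concentration giving 50% growth inhibition, reported as mean ± SD from at least triplicate runs.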
(In general: The SRB assay estimates cell density from bound dye.)

A short description of experiment [2]: Growth inhibition of human KBVIN cells by SRB assay. Format: functional. Put shortly: as §1
The subject of experiment [3] is KB. Description: Growth inhibition of human KB cells by SRB assay. It counts as functional. Put shortly: as §1
Experiment [4] deals with DU-145. Description: Growth inhibition of human DU145 cells by SRB assay. It counts as functional. Put shortly:
as §1

Experiment [5] can be described thus: Growth inhibition of human KBVIN cells at 20 ug/mL by SRB assay. It counts as functional. Particulars: read-out: GI. The essentials: as §1
In experiment [6] the test system is A549. Nature of the experiment: Growth inhibition of human A549 cells at 20 ug/mL by SRB assay. It counts as functional. Particulars: read-out: GI. The essentials: as §1
The test system of experiment [7] is DU-145. Nature of the experiment: Growth inhibition of human DU145 cells at 20 ug/mL by SRB assay. It counts as functional. Particulars: read-out: GI. Put shortly:
as §1

The test system of experiment [8] is KB. Description: Growth inhibition of human KB cells at 20 ug/mL by SRB assay. It counts as functional. As to conditions: read-out: GI. The essentials:
as §1

The target in a further experiment is Tubulin. Description: Inhibition of tubulin assembly (unknown origin) pre-incubated with compound for 15 mins before GTP addition measured after 20 mins at 30 degC post GTP addition by turbidimetry. Format: protein-complex assay, Homo sapiens. The essentials:
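Turbidity at 350 nm. Tubulin at 1.0 mg/mL (10 µM) was preincubated with varying compound concentrations for 15 min at 30 °C without GTP. Samples were chilled on ice and 0.4 mM GTP added, then moved to 0 °C cuvettes. After a rapid jump to 30 °C, assembly was followed for 20 min. IC50 is the concentration halving the turbidity increase relative to control.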

Another experiment deals with Tubulin (Homo sapiens) (UniProt P68371+Q9H4B7+P0DPH7+P68366+Q13509+Q71U36+P04350+Q3ZCM7+P07437+P68363+Q9BQE3+Q6PEY2+Q13885+Q9BVA1+Q9BUF5). Description: Inhibition of [3H]colchicine binding to tubulin (unknown origin) at 5 uM incubated for 10 mins at 37 degC. Format: protein-complex assay.

In the case of `COc1ccc(N(C)c2nc(Cl)ccc2[N+](=O)[O-])cc1OC`, the GI50 stood at 18400 nM in the experiment with A549 [1], 16500 nM in experiment [2], 16000 nM with KB [3] and 15000 nM in the experiment on DU-145 [4].

Regarding `COc1cc(N(C)c2nc(Cl)ccc2[N+](=O)[O-])cc(OC)c1OC`, the inhibition of growth at 20 µg/mL (in [5]; with A549 [6]; in the experiment with DU-145 [7]; with KB [8]) was under 50% each time.

Consider `CNC(=O)c1ccc(C(F)(F)F)nc1N(C)c1ccc(OC)cc1`, for which the inhibition of growth at 20 µg/mL (in experiment [5]; in the experiment with A549 [6]; in the experiment with DU-145 [7]; in the experiment on KB [8]) was under 50% throughout.

Turning to `COCc1ccc(Cl)nc1N(C)c1ccc(OC)cc1`, the GI50 in the experiment with A549 [1] stood at 300 nM; in [2], 200 nM; in the experiment on KB [3] it was 330 nM; in the experiment on DU-145 [4], 250 nM. In addition, the half-maximal inhibitory concentration (IC50) on Tubulin came out at 1500 nM. The compound further returned an inhibition on Tubulin (Homo sapiens) of 88%.

Turning to `CN(c1ccc(OC(F)(F)F)cc1)c1nc(Cl)ccc1[N+](=O)[O-]`, the inhibition of growth at 20 µg/mL (in [5]; with A549 [6]; in the experiment on DU-145 [7]; in the experiment on KB [8]) was under 50% each time.

As to `CCOC(=O)c1ccc(Cl)nc1N(C)c1ccc(OC)cc1`, the GI50 with A549 [1] was determined as 1810 nM; in experiment [2] it was 1430 nM; in the experiment on KB [3], 1800 nM; in the experiment with DU-145 [4] it was 1430 nM.

In the case of `COc1ccc(N(C)c2nc(C)ccc2[N+](=O)[O-])cc1`, the GI50 in the experiment on A549 [1] amounted to 4420 nM; in experiment [2], 4190 nM; with KB [3] it was 2920 nM; in the experiment on DU-145 [4], 3350 nM.

Regarding `CNC(=O)c1ccc(Cl)nc1N(C)c1ccc(OC)cc1`, the inhibition of growth at 20 µg/mL (in experiment [5]; in the experiment on A549 [6]; with DU-145 [7]; in the experiment with KB [8]) was under 50% throughout.

Regarding `COc1ccc(N(C)c2nc(C(F)(F)F)ccc2-c2nnnn2C)cc1`, the GI50 is 1820 nM in the experiment with A549 [1], 1260 nM in [2], 1470 nM in the experiment with KB [3] and 1160 nM in the experiment with DU-145 [4].

As for `COc1ccc(N(C)c2nc(C(F)(F)F)ccc2C(=O)O)cc1`, the inhibition of growth at 20 µg/mL (in experiment [5]; in the experiment with A549 [6]; with DU-145 [7]; with KB [8]) was under 50% each time.

With `COc1ccc(N(C)c2nc(OC)ccc2[N+](=O)[O-])cc1`, the GI50 with A549 [1] came out at 3270 nM; in experiment [2], 2830 nM; in the experiment with KB [3], 3310 nM; with DU-145 [4] it was 2700 nM.

Regarding `COc1ccc(N(C)c2nc(Cl)ccc2CO)cc1`, the GI50 in the experiment with A549 [1] is 3250 nM; in experiment [2] it was 2120 nM; in the experiment on KB [3] it was 2260 nM; in the experiment with DU-145 [4], 1960 nM.

`CNc1ccc(C(=O)OC)c(N(C)c2ccc(OC)cc2)n1`: the GI50 in the experiment with A549 [1] was 3430 nM; in experiment [2], 920 nM; in the experiment on KB [3], 1360 nM; in the experiment on DU-145 [4], 1670 nM.

For the compound `COCc1ccc(C(F)(F)F)nc1N(C)c1ccc(OC)cc1`, the GI50 turned out to be 1200 nM with A549 [1], 1430 nM in [2], 1640 nM with KB [3] and 1290 nM in the experiment on DU-145 [4].

Regarding `COc1ccc(N(C)c2nc(C(F)(F)F)ccc2CO)cc1`, the GI50 amounted to 2130 nM in the experiment with A549 [1], 1750 nM in experiment [2], 1920 nM in the experiment with KB [3] and 1710 nM in the experiment with DU-145 [4].

As for `COc1ccc(N(C)c2nc(C(F)(F)F)ccc2C#N)cc1`, the GI50 in the experiment on A549 [1] stood at 7210 nM; in experiment [2], 7910 nM; with KB [3], 15300 nM; in the experiment on DU-145 [4] it was 10700 nM.

Consider `COC(=O)c1ccc(OC)nc1N(C)c1ccc(OC)cc1`, for which the GI50 in the experiment on A549 [1] amounted to 3150 nM; in [2] it was 4020 nM; in the experiment with KB [3], 4010 nM; with DU-145 [4], 2450 nM.

As to `CNc1ccc([N+](=O)[O-])c(N(C)c2ccc(OC)cc2)n1`, the GI50 was found to be 4500 nM in the experiment on A549 [1], 9630 nM in [2], 4530 nM in the experiment on KB [3] and 4450 nM in the experiment with DU-145 [4].

Consider `CCOC(=O)c1ccc(C(F)(F)F)nc1N(C)c1ccc(OC)cc1`, for which the GI50 in the experiment on A549 [1] came out at 1460 nM; in experiment [2] it was 1300 nM; in the experiment on KB [3] it was 1520 nM; in the experiment on DU-145 [4], 1300 nM.

On to `COc1ccc(N(C)c2nc(Cl)ccc2C#N)cc1`, for which the GI50 with A549 [1] was found to be 20400 nM; in [2], 18100 nM; in the experiment on KB [3], 22100 nM; in the experiment on DU-145 [4], 20400 nM.

Take `COC(=O)c1ccc(N(C)c2nc(Cl)ccc2[N+](=O)[O-])cc1`: the GI50 with A549 [1] was 3000 nM; in experiment [2] it was 2870 nM; with KB [3] it was 2890 nM; in the experiment with DU-145 [4], 2220 nM.

For the compound `COc1ccc(N(C)c2nc(Cl)ccc2C(=O)OC(C)C)cc1`, the GI50 in the experiment on A549 [1] turned out to be 22000 nM; in experiment [2], 17300 nM; in the experiment on KB [3], 14500 nM; in the experiment with DU-145 [4], 17800 nM.

Take `CN(c1ccc(C#N)cc1)c1nc(Cl)ccc1[N+](=O)[O-]`: the GI50 is 24000 nM in the experiment with A549 [1], 27000 nM in [2], 22100 nM with KB [3] and 21400 nM in the experiment on DU-145 [4].

For the compound `COC(=O)c1ccc(Cl)nc1N(C)c1ccc(OC)cc1`, the GI50 in the experiment on A549 [1] is 230 nM; in experiment [2], 200 nM; in the experiment with KB [3] it was 260 nM; with DU-145 [4], 210 nM. Moreover, the 50% inhibitory concentration (IC50) on Tubulin turned out to be 1400 nM. This compound registered an inhibition at Tubulin (Homo sapiens) of 80%.

Regarding `COc1ccc(N(C)c2nc(C(F)(F)F)ccc2C(=O)OC(C)C)cc1`, the inhibition of growth at 20 µg/mL (in experiment [5]; in the experiment with A549 [6]; with DU-145 [7]; with KB [8]) was under 50% each time.

In the case of `COC(=O)c1ccc(C(F)(F)F)nc1N(C)c1ccc(OC)cc1`, the concentration for 50% growth inhibition (GI50) is 350 nM in the experiment with A549 [1], 190 nM in [2], 410 nM in the experiment on KB [3] and 250 nM with DU-145 [4]. Besides, the IC50 on Tubulin was 1700 nM. For the same compound, on Tubulin (Homo sapiens), the inhibition stood at 82%.

Turning to `COc1ccc(N(C)c2nc(Cl)ccc2[N+](=O)[O-])cc1`, the GI50 in the experiment on A549 [1] was 2200 nM; in experiment [2], 1860 nM; in the experiment on KB [3] it was 1780 nM; in the experiment on DU-145 [4], 1550 nM.

For `COc1ccc(N(c2nc(Cl)ccc2[N+](=O)[O-])C2CCCC2)cc1`, the inhibition of growth at 20 µg/mL (in experiment [5]; in the experiment on A549 [6]; with DU-145 [7]; in the experiment on KB [8]) was under 50% each time.

For the compound `C=CCN(c1ccc(OC)cc1)c1nc(Cl)ccc1[N+](=O)[O-]`, the GI50 in the experiment with A549 [1] came out at 3330 nM; in experiment [2], 3150 nM; in the experiment with KB [3], 2610 nM; in the experiment with DU-145 [4], 2690 nM.

For `CC(=O)O[C@H]1C(=O)[C@@]2(C)[C@H]([C@H](OC(=O)c3ccccc3)[C@]3(O)C[C@H](OC(=O)[C@H](O)[C@@H](NC(=O)c4ccccc4)c4ccccc4)C(C)=C1C3(C)C)[C@]1(OC(C)=O)CO[C@@H]1C[C@@H]2O` [PACLITAXEL], the GI50 is 8.18 nM in the experiment with A549 [1], 1800 nM in experiment [2], 7.77 nM with KB [3] and 6.5 nM in the experiment with DU-145 [4].

Consider `COc1ccc(N(C)c2nc(Cl)ccc2C(=O)O)cc1`, for which the inhibition of growth at 20 µg/mL (in [5]; with A549 [6]; in the experiment with DU-145 [7]; in the experiment on KB [8]) was under 50% in each case.

As for `COc1ccc(N(C)c2nc(C(F)(F)F)ccc2-c2nnn[nH]2)cc1`, the inhibition of growth at 20 µg/mL (in experiment [5]; in the experiment on A549 [6]; in the experiment with DU-145 [7]; with KB [8]) was under 50% in each case.

In the case of `COc1ccc(N(C(C)=O)c2nc(Cl)ccc2[N+](=O)[O-])cc1`, the 50% growth inhibitory concentration (GI50) in the experiment on A549 [1] is 11800 nM; in [2] it was 13900 nM; with KB [3], 14300 nM; in the experiment with DU-145 [4] it was 11200 nM.

The GI50 is the concentration giving 50% growth inhibition. A low value points to more potent growth inhibition. By IC50 is commonly meant the midpoint of a concentration-inhibition curve. The inhibition is how much of the control response was suppressed. A higher inhibition goes with a response far below the control.
